Data: ChEMBL document CHEMBL4033788, “Novel Ligustrazine-Based Analogs of Piperlongumine Potently Suppress Proliferation and Metastasis of Colorectal Cancer Cells in Vitro and in Vivo” (J Med Chem, 2018)
The source made the active and inactive calls. The rule behind the calls is not given here.

Columns and labels:
[1] = Acute toxicity in ICR mouse assessed as survival rate at 300 mg/kg, ip administered for 14 days relative to control; assay type: organism-based; settings: in vivo
[2] = Thiol reactivity in DMSO assessed as addition reaction at C8 position at 5 mg up to 8 hrs in presence of 3.0 equiv methyl thioglycolate by 1H NMR analysis
[3] = target: T1, Catenin beta-1 (Homo sapiens) (UniProt P35222); assay: Inhibition of TGF-beta1-regulated increase in nuclear beta-catenin in human HCT116 cells at 2 to 50 nM after 48 hrs by Western blot analysis; assay type: cell-based
T1 sequence (whole entry): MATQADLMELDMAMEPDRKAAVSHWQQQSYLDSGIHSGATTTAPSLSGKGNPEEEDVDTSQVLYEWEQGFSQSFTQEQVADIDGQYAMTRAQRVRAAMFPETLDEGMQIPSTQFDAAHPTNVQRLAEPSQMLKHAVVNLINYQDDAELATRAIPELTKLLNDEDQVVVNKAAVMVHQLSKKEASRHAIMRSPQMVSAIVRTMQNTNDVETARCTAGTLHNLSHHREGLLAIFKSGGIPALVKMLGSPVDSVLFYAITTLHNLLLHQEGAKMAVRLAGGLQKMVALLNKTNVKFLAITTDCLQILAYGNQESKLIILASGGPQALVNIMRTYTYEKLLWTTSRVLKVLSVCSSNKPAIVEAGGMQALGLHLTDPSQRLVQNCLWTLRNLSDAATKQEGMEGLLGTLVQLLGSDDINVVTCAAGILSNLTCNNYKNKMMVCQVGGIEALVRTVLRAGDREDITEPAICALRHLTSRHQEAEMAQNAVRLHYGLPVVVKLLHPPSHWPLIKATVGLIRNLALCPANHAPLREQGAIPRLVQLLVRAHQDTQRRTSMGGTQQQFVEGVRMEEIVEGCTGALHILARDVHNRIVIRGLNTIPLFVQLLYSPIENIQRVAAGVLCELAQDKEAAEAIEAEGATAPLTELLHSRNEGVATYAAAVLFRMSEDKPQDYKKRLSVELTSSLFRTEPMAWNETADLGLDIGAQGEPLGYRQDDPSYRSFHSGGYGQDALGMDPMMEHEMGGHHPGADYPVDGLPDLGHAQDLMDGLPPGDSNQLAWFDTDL
Outline: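 Cytoplasmic and nuclear β-catenin were measured by Western blot in HCT-116 cells given TGF-β1 (10 ng/mL) for 48 h, with or without compound, against 0.1% DMSO vehicle. Lysates (20 μg/lane) were run on 7.5% gels and transferred to PVDF, with Lamin A among the antibodies used. Blots were read by ECL and densitometry, n = 3 independent experiments.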

[4] = system: HCT-116; assay: Cytotoxicity against human HCT116 cells assessed as reduction in cell viability at 50 nM after 72 hrs by MTT assay; assay type: cell-based; settings: hct-116, 72 h, 0.05 µM
Outline: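 HCT-116 cells exposed to TGF-β1 (10 ng/mL) alone or combined with test agent at 2, 10 or 50 nM for 24, 48 or 72 h. Viability read by MTT (formazan in DMSO, 570 nm).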

[5] = system: HCT-116; assay: Antimetastatic activity against human HCT116 cells xenografted in BALB/c nude mouse model assessed as reduction in lung metastatic tumor at 2 to 4 mg/kg, ip administered thrice a week for 6 consecutive weeks by H and E staining-based assay; assay type: functional, organism-based
Outline: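 BALB/c nude mice received HCT-116 cells into the tail vein, then were randomized and dosed intraperitoneally (1, 2 or 4 mg/kg) three times weekly. Body weight recorded weekly. Lungs sectioned (4 μm), H&E stained, and nodule number and area scored blinded in three sections per mouse. Nodule counts n = 4–6 per group.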

[6] = system: Mus musculus; assay: Toxicity in BALB/c nude mouse assessed as reduction in body weight at 2.5 to 5 mg/kg, ip administered for 21 consecutive days; assay type: organism-based; settings: in vivo
Outline: (§1)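 Male BALB/c nude mice (3−5 weeks) inoculated sc with 1 × 10^7 HCT-116 cells; at tumour volume about 75 mm3 randomized (n = 8 per group) and dosed ip daily at 2.5 or 5 mg/kg for 21 consecutive days. Body weights monitored; liver, kidney, lung and heart inspected for size and morphology at sacrifice.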

[7] = system: HCT-116; assay: Inhibition of TGF-beta1-induced increase in expression levels of vimentin protein in human HCT116 cells after 48 hrs by Western blot analysis; assay type: functional, cell-based
Outline: (§2)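 HCT-116 cells (1 × 10^6/well, plated overnight) were exposed to TGF-β1 (10 ng/mL) for 48 h, with or without test compound; vehicle was 0.1% DMSO. Lysates (20 μg/lane) were run on 7.5% SDS-PAGE and blotted to PVDF, with primary antibody overnight at 4 °C and HRP/ECL detection. Band densities were normalised to β-actin across three independent experiments.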

[8] = Acute toxicity in ICR mouse assessed as survival rate at 200 mg/kg, ip administered for 14 days relative to control; assay type: organism-based; settings: in vivo
[9] = system: Mus musculus; assay: Cardiotoxicity in BALB/c nude mouse xenografted with human HCT116 cells at 2.5 to 5 mg/kg, ip administered for 21 consecutive days; assay type: toxicity, organism-based; settings: in vivo; outline: as §1
[10] = Acute toxicity in ICR mouse assessed as survival rate at 400 mg/kg, ip administered for 14 days relative to control; assay type: organism-based; settings: in vivo
[11] = system: HCT-116; assay: Antimigratory activity in human HCT116 cells assessed as inhibition of TGF-beta1-induced cell migration at 50 nM after 48 hrs by trans-well assay; assay type: functional, cell-based
Outline: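 HCT-116 cells (1 × 10^5/well) placed in upper chambers of 8 μm pore transwells. Lower chambers held, in triplicate, medium alone or TGF-β1 (10 ng/mL) with or without test agents (2, 10, 50 nM) for 48 h. Non-migrated cells removed, migrated cells stained with crystal violet, 10 fields per well counted blinded. Three independent experiments.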

[12] = system: HCT-116; assay: Inhibition of TGF-beta1-induced increase in expression levels of MMP-9 protein in human HCT116 cells at 50 nM after 48 hrs by Western blot analysis; assay type: functional, cell-based; outline: as §2
[13] = target: RAC-alpha serine/threonine-protein kinase (Homo sapiens) (UniProt P31749); assay: Inhibition of TGF-beta1-induced AKT phosphorylation in human HCT116 cells at 50 nM after 48 hrs by Western blot analysis; assay type: cell-based
Outline: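 HCT-116 cells treated with or without TGF-β1 (10 ng/mL) for 48 h, with or without test agent. Lysates (20 μg/lane) run on 7.5% SDS-PAGE and transferred to PVDF. Probed for p-Akt (Ser473), Akt, p-GSK-3β (S9), GSK-3β, E-cadherin, MMP-9 and β-actin, detected by ECL. Densitometry relative to β-actin or total protein. Three independent experiments.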

[14] = system: HCT-116; assay: Inhibition of TGF-beta1-induced increase in expression levels of vimentin protein in human HCT116 cells at 50 nM after 48 hrs by Western blot analysis; assay type: functional, cell-based; outline: as §2
[15] = system: HCT-116; assay: Antiinvasive activity in human HCT116 cells assessed as inhibition of TGF-beta1-induced cell invasion at 50 nM after 48 hrs by crystal violet staining-based assay; assay type: functional
Outline: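 Transwell invasion. HCT-116 cells (2.5 × 10^5/well) seeded on matrigel-coated chambers, with TGF-β1 (10 ng/mL) and test agents (2, 10, 50 nM) in the lower chamber for 48 h. Invaded cells stained with crystal violet and counted. Three independent experiments.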

Sequence of RAC-alpha serine/threonine-protein kinase (Homo sapiens) (P31749 whole entry): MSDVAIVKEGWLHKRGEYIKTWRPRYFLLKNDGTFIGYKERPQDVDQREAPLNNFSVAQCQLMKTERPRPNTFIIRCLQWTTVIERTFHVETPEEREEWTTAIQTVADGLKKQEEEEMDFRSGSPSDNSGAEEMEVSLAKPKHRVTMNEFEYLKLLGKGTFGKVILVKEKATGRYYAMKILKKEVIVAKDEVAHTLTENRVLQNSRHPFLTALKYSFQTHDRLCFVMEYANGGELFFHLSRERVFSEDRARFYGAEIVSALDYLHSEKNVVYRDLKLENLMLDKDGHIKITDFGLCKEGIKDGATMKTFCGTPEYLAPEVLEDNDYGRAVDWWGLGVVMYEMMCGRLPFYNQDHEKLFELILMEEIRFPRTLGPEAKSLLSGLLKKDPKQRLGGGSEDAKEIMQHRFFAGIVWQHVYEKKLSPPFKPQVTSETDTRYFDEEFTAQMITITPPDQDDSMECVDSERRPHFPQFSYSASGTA

Compound | survival at 336 h [1] [%] | Drug metabolism [2] | inhibition [3] | Activity [4] | Activity [5] | Activity [6] | inhibition [7] | survival at 336 h [8] [%] | Activity [9] | survival at 336 h [10] [%] | Activity [11] | inhibition [12] | inhibition [13] | inhibition [14] | Activity [15]
Cc1nc(C)c(/C=C/C(=O)N2CCC=C(Cl)C2=O)nc1C | 10 | Metabolite not detected | Active | Toxic | Active | Non-Toxic | Dose-dependent effect | 30 | Non-Toxic | 0 |  |  |  |  | 
COc1cc(/C=C/C(=O)N2CCC=CC2=O)cc(OC)c1OC [PIPLARTINE] |  |  |  |  |  |  |  |  |  |  | Active | Active | Active | Active | Active
